Test results: ChEMBL document CHEMBL1134327, “Design, synthesis, and pharmacological evaluation of thapsigargin analogues for targeting apoptosis to prostatic cancer cells” (2001)
“And” between values parts separate entries of the source, which are not always exact repeats. Identical values can stand only once.

How the values were obtained:
[1] = organism: Oryctolagus cuniculus; assay: Inhibition of rabbit skeletal muscle SERCA activity relative to TG
[2] = organism: Oryctolagus cuniculus; assay: Inhibition of rabbit skeletal muscle sarcoplasmic and endoplasmic reticulum [Ca(2+)]-dependent ATPases(SERCA) activity
In short: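 Rabbit skeletal-muscle SR microsomes were prepared by differential centrifugation with a 0.6 M KCl wash. Buffer was pH 7.5 Tris with KCl, MgCl2, EGTA/CaCl2 and A23187. Doses were in nmol/mg SR protein. Activity is % of uninhibited control in triplicate, corrected for residual Ca²⁺-independent ATPase.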

[3] = Increase in cytosolic [Ca2+] concentration in TSU-Pr1 cells at given effective cytotoxic concentration.; assay type: functional, Homo sapiens
[4] = Loss of clonogenic survival of human prostate cancer TSU-Pr1 cells relative to TG was determined; assay type: functional
[5] = Loss of clonogenic survival of human prostate cancer TSU-Pr1 cells.; assay type: functional; settings: read-out: LC50 (the source's name)
In short: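 TSU-Pr1 human prostatic cancer cells treated with each analogue. Clonogenic survival compared with untreated controls. Value reported as LC50 (µM), the concentration producing 50% loss of clonogenic survival.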

SMILES	Activity [1]	ID50 (nM (mg SR protein)-1) [2]	Activity [3]	Activity [4]	CC50 [5]	[Ca2+] [3]
C/C=C(/C)C(=O)O[C@H]1C(C)=C2[C@H]([C@@H]1OC(=O)CCCCCCC)[C@@](C)(OC(C)=O)C[C@H](OC(=O)CCCCCNC(=O)[C@@H](N)CC(C)C)[C@@]1(O)[C@H]2OC(=O)[C@@]1(C)O	287	3840	84 nM and 40 nM	>667	> 20000 nM	–
C/C=C(/C)C(=O)O[C@H]1C(C)=C2[C@H]([C@@H]1OC(=O)CCCCCCC)[C@@](C)(OC(C)=O)C[C@H](OC(=O)CCc1ccc(NC(=O)[C@@H](N)CC(C)C)cc1)[C@@]1(O)[C@H]2OC(=O)[C@@]1(C)O	35	466	–	29	880 nM	–
C/C=C(/C)C(=O)O[C@H]1C(C)=C2[C@H]([C@@H]1OC(=O)CCCCCCC)[C@@](C)(OC(C)=O)C[C@H](OC(=O)CCCCCCN)[C@@]1(O)[C@H]2OC(=O)[C@@]1(C)O	90	1210	209 nM	364	10900 nM	–
C/C=C(/C)C(=O)O[C@H]1C(C)=C2[C@H]([C@@H]1OC(=O)CCCCCCC)[C@@](C)(OC(C)=O)C[C@H](OC(=O)CCCCCCCCCCCNC(=O)[C@@H](N)CO)[C@@]1(O)[C@H]2OC(=O)[C@@]1(C)O	0.8	10.3	–	30	890 nM	–
C/C=C(/C)C(=O)O[C@H]1C(C)=C2[C@H]([C@@H]1OC(=O)CCCCCCC)[C@@](C)(OC(C)=O)C[C@H](OC(=O)CCCCCCCCCCCN)[C@@]1(O)[C@H]2OC(=O)[C@@]1(C)O	2.6	35	369 nM and 235 nM	39	1160 nM	–
C/C=C(/C)C(=O)O[C@H]1C(C)=C2[C@H]([C@@H]1OC(=O)CCCCCCC)[C@@](C)(OC(C)=O)C[C@H](OC(=O)CCCCCCCCCCCNC(=O)[C@H](C)N)[C@@]1(O)[C@H]2OC(=O)[C@@]1(C)O	1.2	16.5	410 nM and 338 nM	9.3	280 nM	–
C/C=C(/C)C(=O)O[C@H]1C(C)=C2[C@H]([C@@H]1OC(=O)CCCCCCC)[C@@](C)(OC(C)=O)C[C@H](OC(=O)CCCCCCCCCCCNC(=O)[C@@H](N)CC(C)C)[C@@]1(O)[C@H]2OC(=O)[C@@]1(C)O	3.4	45	414 nM	1	30 nM	173 nM
C/C=C(/C)C(=O)O[C@H]1C(C)=C2[C@H]([C@@H]1OC(=O)CCCCCCC)[C@@](C)(OC(C)=O)C[C@H](OC(=O)CCC)[C@@]1(O)[C@H]2OC(=O)[C@@]1(C)O [THAPSIGARGIN]	1	13.4	–	1	30 nM	–
C/C=C(/C)C(=O)O[C@H]1C(C)=C2[C@H]([C@@H]1OC(=O)CCCCCCC)[C@@](C)(OC(C)=O)C[C@H](OC(=O)CCCCCCCCCCN)[C@@]1(O)[C@H]2OC(=O)[C@@]1(C)O	3	40	420 nM and 242 nM	25	750 nM	–
C/C=C(/C)C(=O)O[C@H]1C(C)=C2[C@H]([C@@H]1OC(=O)CCCCCCC)[C@@](C)(OC(C)=O)C[C@H](OC(=O)CCCCCCCCCCCNC(=O)[C@@H](N)Cc1ccccc1)[C@@]1(O)[C@H]2OC(=O)[C@@]1(C)O	–	–	446 nM and 406 nM	7	210 nM	–
C/C=C(/C)C(=O)O[C@H]1C(C)=C2[C@H]([C@@H]1OC(=O)CCCCCCC)[C@@](C)(OC(C)=O)C[C@H](OC(=O)CCCCCCCN)[C@@]1(O)[C@H]2OC(=O)[C@@]1(C)O	17	223	217 nM	128	3850 nM	–
C/C=C(/C)C(=O)O[C@H]1C(C)=C2[C@H]([C@@H]1OC(=O)CCCCCCC)[C@@](C)(OC(C)=O)C[C@H](OC(=O)CCCCCN)[C@@]1(O)[C@H]2OC(=O)[C@@]1(C)O	99	1330	284 nM	>667	> 20000 nM	–
